We go through 13 compounds from ChEMBL document CHEMBL3045650, “Design, synthesis, and 3D-QSAR analysis of novel 1,3,4-oxadiazol-2(3H)-ones as protoporphyrinogen oxidase inhibitors” (J Agric Food Chem, 2010).

By Ki is commonly meant the dissociation constant of the complex between target and ligand, obtained from inhibition or displacement.

One test relates to Brassica juncea. The test is described as follows: Post-emergence herbicidal activity against Brassica juncea assessed as growth inhibition at emulsified concentrate of 150 g/ai ha after 15 days by greenhouse test. Type of test: functional. The essentials: (§1)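 About 20 seeds sown 1–3 cm deep, grown at 15–30 °C and 50% RH. Dicot seedlings sprayed postemergence at the two-leaf stage with a 100 g/L emulsifiable concentrate (DMF/Tween-80) diluted in water, 150 g ai/ha. Untreated and solvent controls included. Visual rating at 15 days, three replicates.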

Another test relates to Poa annua. The test is described as follows: Post-emergence herbicidal activity against Poa annua assessed as growth inhibition at emulsified concentrate of 150 g/ai ha after 15 days by greenhouse test. Type of test: functional. The essentials:
(§2)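 About 20 seeds sown 1–3 cm deep, grown at 15–30 °C and 50% RH. Monocot seedlings sprayed postemergence at the one-leaf stage with a 100 g/L emulsifiable concentrate (DMF/Tween-80) diluted in water, 150 g ai/ha. Untreated and solvent controls included. Visual rating at 15 days, three replicates.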

The test system of the next test is Amaranthus retroflexus. Description: Post-emergence herbicidal activity against Amaranthus retroflexus assessed as growth inhibition at emulsified concentrate of 150 g/ai ha after 15 days by greenhouse test. Type of test: functional. The essentials:
as §1

Test [1] deals with T1, Protoporphyrinogen oxidase (Homo sapiens, UniProt P50336).
T1 sequence (P50336 whole entry): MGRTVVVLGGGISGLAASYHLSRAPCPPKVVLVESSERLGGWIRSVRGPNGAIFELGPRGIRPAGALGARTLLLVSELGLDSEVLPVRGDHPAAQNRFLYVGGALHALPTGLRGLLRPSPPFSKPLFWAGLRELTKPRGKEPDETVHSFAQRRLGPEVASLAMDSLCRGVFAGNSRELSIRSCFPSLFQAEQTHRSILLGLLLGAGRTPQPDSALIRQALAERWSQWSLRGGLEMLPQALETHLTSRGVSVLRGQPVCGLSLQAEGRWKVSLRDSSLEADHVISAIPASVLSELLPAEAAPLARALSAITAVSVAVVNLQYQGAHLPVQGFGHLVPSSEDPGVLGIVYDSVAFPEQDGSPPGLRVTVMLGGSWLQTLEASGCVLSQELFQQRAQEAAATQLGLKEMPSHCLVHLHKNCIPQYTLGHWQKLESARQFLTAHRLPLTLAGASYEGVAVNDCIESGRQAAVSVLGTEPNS
Description: Inhibition of Homo sapiens (human) recombinant protoporphyrinogen oxidase expressed in Escherichia coli JM109 assessed as oxidation of protoporphyrinogen IX substrate by fluorescence assay.

A further test concerns Echinochloa crus-galli. Description: Post-emergence herbicidal activity against Echinochloa crus-galli (barnyard grass) assessed as growth inhibition at emulsified concentrate of 150 g/ai ha after 15 days by greenhouse test. Format: functional. In outline: as §2
The next test concerns Digitaria sanguinalis. Description: Post-emergence herbicidal activity against Digitaria sanguinalis (hairy crabgrass) assessed as growth inhibition at emulsified concentrate of 150 g/ai ha after 15 days by greenhouse test. Type of test: functional. The essentials:
as §2

Another test has as its system Eclipta prostrata. The test is described as follows: Post-emergence herbicidal activity against Eclipta prostrata assessed as growth inhibition at emulsified concentrate of 150 g/ai ha after 15 days by greenhouse test. Type of test: functional. The essentials:
as §1

`CCOC(=O)Sc1nc2cc(-n3nc(C(C)(C)C)oc3=O)c(F)cc2s1`: the “inhibition (INH)” value in the test with Brassica juncea, in the test on Poa annua, in the test with Amaranthus retroflexus, in the test on Echinochloa crus-galli, with Digitaria sanguinalis and in the test with Eclipta prostrata was 0% throughout. The Ki in test [1] was found to be 1.3 µM.

Consider `COC(=O)CSc1nc2cc(-n3nc(C(C)(C)C)oc3=O)c(F)cc2s1`, for which the “inhibition (INH)” value in the test with Brassica juncea came out at 0%; in the test with Poa annua it was 0%; in the test on Amaranthus retroflexus, 60%; in the test with Echinochloa crus-galli, 0%; in the test with Digitaria sanguinalis, 0%; in the test with Eclipta prostrata it was 0%. The inhibition constant Ki in test [1] is 3.99 µM.

Take `CCOC(=O)C(C)(C)Sc1nc2cc(-n3nc(C(C)(C)C)oc3=O)c(F)cc2s1`: the “inhibition (INH)” value with Brassica juncea turned out to be 50%; in the test on Poa annua it was 0%; in the test on Amaranthus retroflexus, 60%; with Echinochloa crus-galli, 0%; in the test on Digitaria sanguinalis, 0%; in the test on Eclipta prostrata it was 70%. Besides, the Ki in test [1] amounted to 1.54 µM.

`CCOC(=O)CCSc1nc2cc(-n3nc(C(C)(C)C)oc3=O)c(F)cc2s1`: the “inhibition (INH)” value in the test on Brassica juncea is given as 60%; in the test with Poa annua it was 0%; with Amaranthus retroflexus, 50%; with Echinochloa crus-galli, 0%; in the test on Digitaria sanguinalis, 0%; in the test with Eclipta prostrata it was 50%. For the same compound, the Ki in test [1] turned out to be 0.32 µM.

Consider `C#CCSc1nc2cc(-n3nc(C(C)(C)C)oc3=O)c(Cl)cc2s1`, for which the Ki in test [1] is 8.61 µM.

Turning to `CCOC(=O)CCCSc1nc2cc(-n3nc(C(C)(C)C)oc3=O)c(Br)cc2s1`, in test [1], the Ki stood at 5.83 µM.

In the case of `CC(C)(C)c1nn(-c2cc3nc(SCC=C(Cl)Cl)sc3cc2Br)c(=O)o1`, the Ki in test [1] is 18.6 µM.

As for `COC(=O)/C=C/CSc1nc2cc(-n3nc(C(C)(C)C)oc3=O)c(F)cc2s1`, the “inhibition (INH)” value in the test with Brassica juncea was 40%; with Poa annua it was 0%; in the test with Amaranthus retroflexus, 40%; in the test with Echinochloa crus-galli, 0%; in the test on Digitaria sanguinalis, 0%; in the test with Eclipta prostrata, 50%. Besides, in test [1], the Ki is 7.48 µM.

As for `CC(C)(C)c1nn(-c2cc3nc(SCC=C(Cl)Cl)sc3cc2F)c(=O)o1`, the “inhibition (INH)” value was 70% in the test with Brassica juncea; 50% in the test with Poa annua; 60% in the test on Amaranthus retroflexus; 50% with Echinochloa crus-galli; 40% in the test with Digitaria sanguinalis; 60% with Eclipta prostrata. For the same compound, the Ki in test [1] was determined as 10.9 µM.

`CC(C)(C)OC(=O)CSc1nc2cc(-n3nc(C(C)(C)C)oc3=O)c(F)cc2s1`: the “inhibition (INH)” value in the test with Brassica juncea, with Poa annua, in the test on Amaranthus retroflexus, with Echinochloa crus-galli, in the test on Digitaria sanguinalis and in the test with Eclipta prostrata was 0% each time. For the same compound, the Ki in test [1] came to 1.59 µM.

Regarding `C=CCSc1nc2cc(-n3nc(C(C)(C)C)oc3=O)c(F)cc2s1`, the “inhibition (INH)” value was found to be 60% in the test on Brassica juncea; 0% with Poa annua; 60% in the test with Amaranthus retroflexus; 0% in the test with Echinochloa crus-galli; 0% in the test on Digitaria sanguinalis; 40% in the test with Eclipta prostrata. The Ki in test [1] is 15.9 µM.

In the case of `COC(=O)Sc1nc2cc(-n3nc(C(C)(C)C)oc3=O)c(F)cc2s1`, the “inhibition (INH)” value with Brassica juncea is listed as 0%; in the test on Poa annua, 0%; in the test with Amaranthus retroflexus, 40%; in the test on Echinochloa crus-galli, 0%; with Digitaria sanguinalis, 0%; in the test on Eclipta prostrata it was 0%. The Ki in test [1] came to 0.72 µM.

With `Cc1nn(-c2cc(NS(C)(=O)=O)c(Cl)cc2Cl)c(=O)n1C(F)F` [SULFENTRAZONE], the “inhibition (INH)” value with Brassica juncea turned out to be 100%; with Amaranthus retroflexus, 100%; with Echinochloa crus-galli it was 75%; with Digitaria sanguinalis, 70%; in the test on Eclipta prostrata it was 100%. For the same compound, the Ki in test [1] amounted to 0.72 µM.
